In ChEMBL document CHEMBL3603753, “Carbamoyl Triazoles, Known Serine Protease Inhibitors, Are a Potent New Class of Antimalarials” (J Med Chem, 2015):
Converted amounts (≈) assume the structure as drawn. One block for each molecule: values may come before it. The source made the active and inactive calls. The rule behind the calls is not given here.

Columns and labels:
Plasmodium falciparum [1] = experiment: Antimalarial activity against Plasmodium falciparum 3D7 infected in erythrocytes incubated for 48 hrs by [3H]hypoxanthine incorporation assay; assay type: functional, organism-based
Acetylcholinesterase = Acetylcholinesterase (Homo sapiens, UniProt P22303); experiment: Inhibition of human AChE
Plasmodium falciparum [2] = experiment: Antimalarial activity against Plasmodium falciparum 3D7 infected in erythrocytes incubated for 24 hrs by [3H]hypoxanthine incorporation assay; assay type: functional, organism-based
Dipeptidyl peptidase 4 = Dipeptidyl peptidase 4 (Homo sapiens, UniProt P27487); experiment: Inhibition of DPP4 (unknown origin)
[3] = Kinetic solubility of the compound by chemoluminescent nitrogen detection kinetic solubility assay; assay type: physicochemical; conditions: read-out: Kinetic_solubility
[4] = Passive permeability by PAMPA method; assay type: ADME; conditions: read-out: permeability
HepG2 = experiment: Cytotoxicity against human HepG2 cells; assay type: cell-based
[5] = molecular target: Voltage-gated inwardly rectifying potassium channel KCNH2 (Homo sapiens, UniProt Q12809); experiment: Inhibition of human ERG by QPatch assay
Liver microsome = experiment: Intrinsic clearance in human liver microsomes; assay type: ADME
[6] = Half life in mouse liver microsomes; assay type: ADME
[7] = Half life in human liver microsomes; assay type: ADME
Albumin = Albumin (Homo sapiens, UniProt P02768); experiment: Binding affinity to HSA; assay type: ADME; conditions: human serum albumin (HSA), read-out: PB (converted)
[8] = Inhibition of CYP3A (unknown origin) by 4VG metabolism assay; assay type: ADME, Homo sapiens
[9] = Inhibition of CYP3A (unknown origin) by 4VR metabolism assay; assay type: ADME, Homo sapiens
Plasma [10] = experiment: Stability in CD1 mouse plasma at 10 mM in presence of serine protease inhibitor PMSF after 0.5 to 2 hrs by UPLC-MS/MS method; assay type: ADME, cell-free; conditions: 10000 µM
Plasma [11] = experiment: Stability in CD1 mouse plasma at 10 mM after 0.5 to 2 hrs by UPLC-MS/MS method; assay type: ADME, cell-free; conditions: 10000 µM
Plasmodium berghei = experiment: Antimalarial activity against Plasmodium berghei infected in orally dosed mouse model of malaria infection; assay type: functional; conditions: po
Procedure, shortened: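 Mice infected with P. berghei; compound given orally (p.o.) as 2 doses of 50 mg kg⁻¹.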

Blood = experiment: Stability in CD1 mouse blood at 10 mM after 0.5 to 2 hrs by UPLC-MS/MS method; assay type: ADME, tissue-based; conditions: 10000 µM
Plasmodium falciparum [12] = experiment: Antimalarial activity against Plasmodium falciparum assessed as parasite reduction ratio at 10 times antimalarial IC50 level over 48 hrs; assay type: functional
Procedure, shortened: (§1)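 Parasite reduction ratio assay on P. falciparum with compound at 10× its Pf IC₅₀. Viable parasite decrease is followed over one life cycle (48 h), giving log₁₀ PRR and the time needed to kill 99.9% of parasites (PCT99.9%).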

Plasmodium falciparum [13] = experiment: Antimalarial activity against Plasmodium falciparum assessed as time duration for 99.9% parasite killing at 10 times antimalarial IC50 level over 48 hrs; assay type: functional; procedure, shortened: as §1
Plasmodium falciparum [14] = experiment: Antimalarial activity against Plasmodium falciparum 3D7 infected in erythrocytes incubated for 72 hrs by [3H]hypoxanthine incorporation assay; assay type: functional, organism-based
[15] = molecular target: T1, Subtilisin-like protease 1 (Plasmodium falciparum, UniProt O61142); experiment: Inhibition of Plasmodium falciparum recombinant SUB1 using SERA4st1F-6R12 substrate incubated for 55 mins by fluorescence spectrophotometry
T1 sequence (O61142 whole entry): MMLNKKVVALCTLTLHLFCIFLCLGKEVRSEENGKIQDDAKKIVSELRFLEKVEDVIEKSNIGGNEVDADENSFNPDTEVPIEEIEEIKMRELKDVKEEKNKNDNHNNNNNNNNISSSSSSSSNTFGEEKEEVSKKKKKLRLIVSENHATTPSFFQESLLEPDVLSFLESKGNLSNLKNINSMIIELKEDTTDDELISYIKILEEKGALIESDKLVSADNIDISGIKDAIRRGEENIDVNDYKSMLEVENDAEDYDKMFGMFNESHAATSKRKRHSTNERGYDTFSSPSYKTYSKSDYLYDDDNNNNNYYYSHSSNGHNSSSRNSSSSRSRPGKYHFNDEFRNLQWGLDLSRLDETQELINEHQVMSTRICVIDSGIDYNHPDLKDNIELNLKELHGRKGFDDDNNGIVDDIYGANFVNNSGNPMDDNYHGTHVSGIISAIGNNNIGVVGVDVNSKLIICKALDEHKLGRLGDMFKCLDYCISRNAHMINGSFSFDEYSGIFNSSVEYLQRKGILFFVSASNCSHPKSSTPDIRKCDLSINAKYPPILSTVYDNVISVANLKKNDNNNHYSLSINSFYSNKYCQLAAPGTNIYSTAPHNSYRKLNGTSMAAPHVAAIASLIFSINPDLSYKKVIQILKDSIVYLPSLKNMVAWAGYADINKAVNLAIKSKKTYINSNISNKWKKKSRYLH

Plasmodium falciparum [16] = experiment: Antimalarial activity against Plasmodium falciparum infected in erythrocytes assessed as young trophozoites level at 10 times antimalarial IC50 level incubated for 24 and 48 hrs by Giemsa staining based microsocpy

Sequence of Albumin (P02768 whole entry): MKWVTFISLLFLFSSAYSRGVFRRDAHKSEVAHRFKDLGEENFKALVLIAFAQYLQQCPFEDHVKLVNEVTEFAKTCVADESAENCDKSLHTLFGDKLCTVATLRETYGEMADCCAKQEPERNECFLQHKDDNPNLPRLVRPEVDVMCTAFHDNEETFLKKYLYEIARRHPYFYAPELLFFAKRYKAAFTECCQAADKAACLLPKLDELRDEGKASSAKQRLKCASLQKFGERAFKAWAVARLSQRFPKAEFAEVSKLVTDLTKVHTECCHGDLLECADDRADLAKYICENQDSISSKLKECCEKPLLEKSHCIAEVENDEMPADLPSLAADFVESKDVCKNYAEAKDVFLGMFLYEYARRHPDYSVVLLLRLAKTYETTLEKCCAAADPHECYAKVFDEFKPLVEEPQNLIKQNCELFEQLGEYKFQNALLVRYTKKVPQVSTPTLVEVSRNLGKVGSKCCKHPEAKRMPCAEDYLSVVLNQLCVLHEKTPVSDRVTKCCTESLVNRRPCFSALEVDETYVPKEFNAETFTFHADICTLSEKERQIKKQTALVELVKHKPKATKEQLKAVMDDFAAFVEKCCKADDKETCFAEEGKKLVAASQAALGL
Sequence of Acetylcholinesterase (P22303 whole entry): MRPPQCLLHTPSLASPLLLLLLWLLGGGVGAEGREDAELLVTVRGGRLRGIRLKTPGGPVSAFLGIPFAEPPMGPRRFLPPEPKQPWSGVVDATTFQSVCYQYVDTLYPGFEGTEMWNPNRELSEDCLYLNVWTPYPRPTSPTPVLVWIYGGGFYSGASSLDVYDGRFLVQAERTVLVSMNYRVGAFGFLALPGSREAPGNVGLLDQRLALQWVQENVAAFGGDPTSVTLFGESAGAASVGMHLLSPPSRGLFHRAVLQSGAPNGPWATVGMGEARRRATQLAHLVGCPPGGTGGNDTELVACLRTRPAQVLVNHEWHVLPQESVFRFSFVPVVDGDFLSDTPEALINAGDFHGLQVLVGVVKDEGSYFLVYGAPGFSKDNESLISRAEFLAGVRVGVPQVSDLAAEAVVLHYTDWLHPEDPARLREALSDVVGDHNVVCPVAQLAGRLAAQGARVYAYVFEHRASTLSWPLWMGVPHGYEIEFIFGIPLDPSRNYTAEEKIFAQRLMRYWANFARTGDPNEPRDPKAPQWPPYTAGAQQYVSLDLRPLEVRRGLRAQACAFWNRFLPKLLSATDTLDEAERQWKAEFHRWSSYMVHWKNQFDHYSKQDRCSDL
Sequence of Dipeptidyl peptidase 4 (P27487 whole entry): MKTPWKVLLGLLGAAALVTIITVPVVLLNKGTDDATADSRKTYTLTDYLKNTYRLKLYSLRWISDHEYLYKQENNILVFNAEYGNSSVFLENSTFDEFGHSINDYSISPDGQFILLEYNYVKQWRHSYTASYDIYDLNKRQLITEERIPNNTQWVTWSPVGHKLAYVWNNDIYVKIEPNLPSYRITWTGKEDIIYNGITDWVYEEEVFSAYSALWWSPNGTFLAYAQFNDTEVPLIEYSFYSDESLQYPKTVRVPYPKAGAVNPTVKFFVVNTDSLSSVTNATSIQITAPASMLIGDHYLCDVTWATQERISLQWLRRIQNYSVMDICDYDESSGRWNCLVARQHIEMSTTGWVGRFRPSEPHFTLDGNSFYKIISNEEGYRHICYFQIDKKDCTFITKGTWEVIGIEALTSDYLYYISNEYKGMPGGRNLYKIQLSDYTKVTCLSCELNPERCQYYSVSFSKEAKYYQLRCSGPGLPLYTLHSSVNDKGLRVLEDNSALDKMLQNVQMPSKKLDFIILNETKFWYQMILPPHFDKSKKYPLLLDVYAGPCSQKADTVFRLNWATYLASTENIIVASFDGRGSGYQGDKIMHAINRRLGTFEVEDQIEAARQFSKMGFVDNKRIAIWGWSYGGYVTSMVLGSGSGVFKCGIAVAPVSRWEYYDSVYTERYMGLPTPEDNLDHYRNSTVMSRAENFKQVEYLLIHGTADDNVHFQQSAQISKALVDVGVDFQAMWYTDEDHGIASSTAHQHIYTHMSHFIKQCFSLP
Sequence of Voltage-gated inwardly rectifying potassium channel KCNH2 (Q12809 whole entry): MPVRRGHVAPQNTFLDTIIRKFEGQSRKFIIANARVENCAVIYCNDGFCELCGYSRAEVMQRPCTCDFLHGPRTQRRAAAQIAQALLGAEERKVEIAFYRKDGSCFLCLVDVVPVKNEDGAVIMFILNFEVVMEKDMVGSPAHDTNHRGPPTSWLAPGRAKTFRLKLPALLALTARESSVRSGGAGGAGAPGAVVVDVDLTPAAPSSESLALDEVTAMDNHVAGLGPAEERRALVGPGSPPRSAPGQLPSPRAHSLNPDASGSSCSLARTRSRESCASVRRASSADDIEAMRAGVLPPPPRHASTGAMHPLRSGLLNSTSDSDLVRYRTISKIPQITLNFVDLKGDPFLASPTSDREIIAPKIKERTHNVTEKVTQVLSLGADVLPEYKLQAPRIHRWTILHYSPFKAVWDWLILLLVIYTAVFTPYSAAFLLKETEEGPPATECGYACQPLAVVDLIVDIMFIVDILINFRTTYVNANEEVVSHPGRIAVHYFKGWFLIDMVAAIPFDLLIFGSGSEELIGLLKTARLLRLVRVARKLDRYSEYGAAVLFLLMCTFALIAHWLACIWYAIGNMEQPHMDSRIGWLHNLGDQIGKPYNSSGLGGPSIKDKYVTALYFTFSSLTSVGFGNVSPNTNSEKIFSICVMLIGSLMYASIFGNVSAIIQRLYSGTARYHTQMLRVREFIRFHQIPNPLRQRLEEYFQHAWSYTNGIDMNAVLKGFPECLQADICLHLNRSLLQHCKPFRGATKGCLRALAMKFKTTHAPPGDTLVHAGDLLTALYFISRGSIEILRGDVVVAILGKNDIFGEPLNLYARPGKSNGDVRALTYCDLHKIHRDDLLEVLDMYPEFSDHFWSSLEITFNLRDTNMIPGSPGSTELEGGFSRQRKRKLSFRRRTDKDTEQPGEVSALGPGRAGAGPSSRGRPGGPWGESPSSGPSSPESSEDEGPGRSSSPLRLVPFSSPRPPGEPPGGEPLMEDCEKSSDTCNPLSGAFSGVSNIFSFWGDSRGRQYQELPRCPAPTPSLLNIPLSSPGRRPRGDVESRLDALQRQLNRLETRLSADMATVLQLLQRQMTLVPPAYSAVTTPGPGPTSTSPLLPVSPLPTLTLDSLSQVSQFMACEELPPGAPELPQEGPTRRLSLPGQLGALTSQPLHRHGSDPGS

IC50 (Plasmodium falciparum [1]): 840 nM
Structure (SMILES): COc1ccc(CN(C(=O)n2cnc(S(=O)(=O)[C@@H]3C[C@H]4CC[C@@H]3C4)n2)C(C)C)cc1

Structure (SMILES): CSc1nc(-c2ccc(OC(F)(F)F)cc2)nn1C(=O)N(C)C
IC50 (Acetylcholinesterase): 200 µM

IC50 (Plasmodium falciparum [1]): 725 nM
Structure (SMILES): CN(Cc1ccccc1Cl)C(=O)n1cnc(S(=O)(=O)[C@@H]2C[C@H]3CC[C@@H]2C3)n1

IC50 (Plasmodium falciparum [1]): 197 nM
Structure (SMILES): CN(Cc1ccc(F)cc1)C(=O)n1cnc(S(=O)(=O)[C@@H]2C[C@H]3CC[C@@H]2C3)n1

Structure (SMILES): CC(C)N(C)C(=O)n1cnc(S(=O)(=O)C2CC3CCC2C3)n1 (stereo not given)
IC50 (Plasmodium falciparum [2]): 49 nM
IC50 (Dipeptidyl peptidase 4): 9 nM
solubility kinetic [3]: ≥ 500 µM
Papp [4]: > 30 ×10⁻⁶ cm/s
IC50 (HepG2): > 100 µM
inhibition (INH) [5]: Not Active
Intrinsic clearance (Liver microsome): 1.6 mL/min/g
half-life [6]: 3.8 min
half-life [7]: > 30 min
fraction unbound (Albumin): 0.42
IC50 [8]: > 50 µM
IC50 [9]: 31.6 µM
Stability (Plasma [10]): Stable
Stability (Plasma [11]): Unstable
ED50 (Plasmodium berghei): > 50 mg/kg
Stability (Blood): Unstable
log(ratio) (Plasmodium falciparum [12]): 3.1
Time (Plasmodium falciparum [13]): 48 h
IC50 (Plasmodium falciparum [1]): 16 nM
IC50 (Plasmodium falciparum [14]): 28 nM
IC50 [15]: Not Active
Activity (Plasmodium falciparum [16]): Active

IC50 (Plasmodium falciparum [1]): 164 nM
Structure (SMILES): CCN(C)C(=O)n1cnc(S(=O)(=O)c2c(C)cc(C)cc2C)n1

IC50 (Plasmodium falciparum [1]): 30 nM
Structure (SMILES): COc1ccc(CN(C)C(=O)n2cnc(S(=O)(=O)[C@@H]3C[C@H]4CC[C@@H]3C4)n2)c(OC)c1

Structure (SMILES): O=C1C(O)=C([C@H]2CC[C@H](c3ccc(Cl)cc3)CC2)C(=O)c2ccccc21 [ATOVAQUONE]
IC50 (Plasmodium falciparum [1]): 1 nM
IC50 (Plasmodium falciparum [14]): 0.3 nM
Activity (Plasmodium falciparum [16]): Active

Intrinsic clearance (Liver microsome): 3.1 mL/min/g
half-life [6]: < 5 min
half-life [7]: 22.3 min
IC50 (Plasmodium falciparum [1]): 1420 nM
IC50 (Plasmodium falciparum [14]): 537 nM
IC50 [15]: Not Active
Structure (SMILES): CC(C)N(C(=O)n1cnc(S[C@@H]2C[C@H]3CC[C@@H]2C3)n1)C(C)C

IC50 (Plasmodium falciparum [1]): 1860 nM
Structure (SMILES): CN(Cc1cccc(C(F)(F)F)c1)C(=O)n1cnc(S(=O)(=O)[C@@H]2C[C@H]3CC[C@@H]2C3)n1

Intrinsic clearance (Liver microsome): 1.5 mL/min/g
half-life [6]: < 5 min
half-life [7]: > 30 min
IC50 (Plasmodium falciparum [1]): 178 nM
Structure (SMILES): O=C(N1CCCC1)n1cnc(S[C@@H]2C[C@H]3CC[C@@H]2C3)n1

IC50 (Plasmodium falciparum [1]): 1260 nM
Structure (SMILES): CN(Cc1ccccc1C(F)(F)F)C(=O)n1cnc(S(=O)(=O)[C@@H]2C[C@H]3CC[C@@H]2C3)n1

IC50 (Plasmodium falciparum [1]): 71 nM
IC50 [15]: Not Active
Structure (SMILES): CC(C)N(C)C(=O)n1cnc(S[C@@H]2C[C@H]3CC[C@@H]2C3)n1

IC50 (Plasmodium falciparum [1]): 290 nM
Structure (SMILES): CN(Cc1ccc(S(C)(=O)=O)cc1)C(=O)n1cnc(S(=O)(=O)[C@@H]2C[C@H]3CC[C@@H]2C3)n1

IC50 (Plasmodium falciparum [1]): 626 nM
Structure (SMILES): O=C(N1CCCCC1)n1cnc(S(=O)(=O)[C@@H]2C[C@H]3CC[C@@H]2C3)n1

Structure (SMILES): CN(C)C(=O)n1cnc(S[C@@H]2C[C@H]3CC[C@@H]2C3)n1
IC50 (Plasmodium falciparum [1]): 141 nM

IC50 (Plasmodium falciparum [1]): 86 nM
Structure (SMILES): CN(Cc1cccnc1)C(=O)n1cnc(S(=O)(=O)[C@@H]2C[C@H]3CC[C@@H]2C3)n1

solubility kinetic [3]: 28 µM (≈ 12.1 µg/mL)
half-life [6]: 9 min
IC50 (Plasmodium falciparum [1]): 16 nM
Structure (SMILES): CN(Cc1ccc(C(C)(C)C)cc1)C(=O)n1cnc(S(=O)(=O)[C@@H]2C[C@H]3CC[C@@H]2C3)n1
IC50 (HepG2): 75.2 µM

IC50 (Plasmodium falciparum [1]): 8 nM
Structure (SMILES): CC(C)N(C)C(=O)n1cnc(S(=O)(=O)C2C3CC4CC(C3)CC2C4)n1 (stereo not given)

Structure (SMILES): CN(C(=O)n1cnc(S(=O)(=O)[C@@H]2C[C@H]3CC[C@@H]2C3)n1)C(C)(C)C
IC50 (Plasmodium falciparum [1]): > 5000 nM

IC50 (Plasmodium falciparum [1]): 93 nM
Structure (SMILES): CCN(C)C(=O)n1cnc(S(=O)(=O)[C@@H]2C[C@H]3CC[C@@H]2C3)n1

IC50 (Plasmodium falciparum [1]): 418 nM
IC50 [15]: Not Active
Structure (SMILES): O=C(N1CCCC1)n1cnc(S(=O)(=O)Cc2ccccc2)n1

IC50 (Plasmodium falciparum [1]): 585 nM
Structure (SMILES): CCN(CC)C(=O)n1cnc(S(=O)(=O)[C@@H]2C[C@H]3CC[C@@H]2C3)n1

IC50 (Plasmodium falciparum [1]): 307 nM
Structure (SMILES): CN(Cc1cccc(Cl)c1)C(=O)n1cnc(S(=O)(=O)[C@@H]2C[C@H]3CC[C@@H]2C3)n1
